# LYPLA1 counter – blocks human lysophospholipase 1, a PME1 counter-screen; O75608; inhibition, % at 5.9 µM; recombinant LYPLA1, FP-Rh probe fluorescence polarization; hit rate 0.16% among 320,000; AID 2174;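 active = inhibition above the mean of all tested compounds plus 3 SD, set per campaign, cut at about 14% in these data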;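 note: inhibitors block serine hydrolase probe labeling of LYPLA1 so polarization falls; 0% = enzyme with DMSO and 100% = wells lacking LYPLA1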
# Target sequence (O75608 whole entry, looked up): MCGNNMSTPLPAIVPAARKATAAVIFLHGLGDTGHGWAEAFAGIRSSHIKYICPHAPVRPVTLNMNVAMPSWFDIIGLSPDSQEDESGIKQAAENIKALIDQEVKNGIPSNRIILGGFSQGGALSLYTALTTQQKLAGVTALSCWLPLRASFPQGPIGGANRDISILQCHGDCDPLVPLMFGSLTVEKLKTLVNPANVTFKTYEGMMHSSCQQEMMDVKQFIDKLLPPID
# PREPL inh – inhibitors of human prolyl oligopeptidase-like enzyme PREPL; Q4J6C6; recombinant PREPL, fluorescence polarization activity-based probe; inhibition, % at 5.96 µM; hit rate 0.68% among 320,000; AID 2751;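 note: 0% = enzyme with DMSO and 100% = wells lacking enzyme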
# proCasp3 act – activates human procaspase-3; AID 463141; recombinant procaspase-3 D3A, Ac-DEVD-pNA absorbance 405 nm; P42574; hit rate 0.11% among 330,000; activation, % at 8.5 µM;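 active = activation above the mean of all tested compounds plus 3 SD, cut at about 21% in these data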;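 note: 0% = DMSO alone and 100% = DMSO wells spiked with extra 5 µM PC-3 D3A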
# Target sequence (P42574 whole entry D9A/D28A/D175A): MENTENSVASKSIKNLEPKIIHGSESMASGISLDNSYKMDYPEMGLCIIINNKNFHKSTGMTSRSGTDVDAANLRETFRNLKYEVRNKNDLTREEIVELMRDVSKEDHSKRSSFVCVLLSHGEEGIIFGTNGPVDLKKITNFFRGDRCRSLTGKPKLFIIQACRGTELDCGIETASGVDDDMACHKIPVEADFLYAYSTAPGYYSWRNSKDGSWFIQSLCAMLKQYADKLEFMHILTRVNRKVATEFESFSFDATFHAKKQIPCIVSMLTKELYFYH
#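 Assay system: Autoprocessing-dead procaspase-3 D3A mutant enzyme; also added: Ac-DEVD-pNA; doses: one concentration, 8.5 µM nominal, 0.8% DMSO; times: 1 h compound preincubation, 2 h substrate hydrolysis at 25 °C; technique: 405 nm absorbance of p-nitroaniline, reads at 0 and 120 min; measure: % activation between DMSO and enzyme-spiked controls; repeats: single replicate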
# procasp7 counter – counter-screen for procaspase-3 activators: activators of human procaspase-7; recombinant procaspase-7, Ac-DEVD-pNA absorbance 405 nm; D23A/D198A/D206A triple mutant, cannot self-cleave; scale: DMSO 0, 5 µM enzyme 100; hit rate 0.093% among 330,000; P55210; activation, % at 8.5 µM;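 active = percent activation above the screen-wide mean plus 3 SD, cut at about 25% in these data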
#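 Detection: p-Nitroaniline absorbance at 405 nm, read at 0 and 120 min; system: Uncleavable procaspase-7 mutant enzyme; evaluation: % activation from two-timepoint absorbance difference, scaled to controls; times: 1 h enzyme–compound preincubation and 2 h substrate reaction, both 25 °C; buffer or medium: Zinc-free HEPES pH 7.4 with 300 mM NaCl, 0.01% Triton X-100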
# LYPLA2 inh – blocks human lysophospholipase 2, a PME1 counter-screen; O95372; hit rate 0.38% among 320,000; recombinant LYPLA2, FP-Rh probe fluorescence polarization; inhibition, % at 5.9 µM;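 active = inhibition above the screen-wide mean plus 3 SD, limit set per campaign, cut at about 26% in these data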;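 note: 0% = LYPLA2 with DMSO and 100% = wells lacking LYPLA2 enzyme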
# PREPL confirm – confirmation of human PREPL enzyme inhibitors | inhibition, % at 5.96 µM | shares compounds with PREPL inh | hit rate 67% among 2,000 | recombinant PREPL, fluorescence polarization activity probe;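 note: 0% = protein with DMSO and 100% = wells lacking protein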
# The depositor's hits bear a star; nt = not tested or not shown. In the library only some 1.1% were active in any assay of this set; here they are far more common. Cut-off read from the data, not from the text of the source, unless noted: active = inhibition above about 43%; inactive = the rest.
SMILES,LYPLA1 counter,PREPL inh,proCasp3 act,procasp7 counter,LYPLA2 inh,PREPL confirm
O=C(O)c1ccc(N/N=C/c2ccc(-c3ccccc3Cl)o2)cc1,6.9,30.5,-28.5,-67.5,1.3,nt
Cc1cc(NC(=O)COC(=O)c2cc(S(=O)(=O)N(C)c3ccccc3)ccc2Cl)no1,-0.3,-11.3,-4.9,-2.8,-2.3,nt
COc1cc2cc3c(N)c(C(=O)NCc4ccco4)sc3nc2cc1OC,-4.1,45.7*,-14.2,-6.1,0.8,56.6*
C/C(=N\Nc1nc2ccccc2[nH]1)c1ccc2c(c1)OCCO2,2.3,18.4,2.4,0.4,1.9,nt
CC(C)c1ccc(NC(=O)/C(C#N)=C/c2ccncc2)cc1,-0.5,2.1,-1.2,-11.3,1.5,nt
O=[N+]([O-])c1ccccc1/C=N\N1CCN(c2ccccc2)CC1,1.9,12.1,9.0,-0.7,2.5,nt
CC(=O)c1ccc(N2CCN(S(=O)(=O)c3ccc4c(c3)NC(=O)CO4)CC2)cc1,-1.6,4.4,3.5,5.2,5.0,nt
Nc1c(C(=O)NC2CCCC2)c2nc3ccccc3nc2n1N,0.0,44.0*,-28.9,-30.6,-0.6,29.9
O=C(CCn1ccc2ccccc21)Nc1ccc(N2CCOCC2)cc1,-0.2,44.6*,-1.2,-5.4,-1.3,38.3
Cc1ccc(C(=O)c2coc3ccc(O)c(CN4CCN(C)CC4)c23)cc1,-3.0,44.0*,-2.8,6.1,6.8,42.6
O=C(c1cccnc1)N1CCN(Cc2ccc3ccccc3c2)CC1,-1.6,45.2*,5.2,-6.2,5.6,36.3
CC(=O)OCC1=C(C(=O)O)N2C(=O)C(NC(=O)c3ccc(COc4cccc(Cl)c4Cl)o3)C2SC1 (stereo not drawn),-10.2,-6.3,-4.4,-23.0,-4.2,nt
CC(=O)Nc1cc(O)cc(O)c1,-0.4,11.4,4.9,-2.3,3.9,nt
COc1ccccc1Nc1ccc(N)cc1,5.0,83.6*,2.8,1.5,9.1,42.6
Cc1ccc(CNC(=O)c2ccc3c(=O)c(O)c(-c4ccc(C)cc4)[nH]c3c2)cc1,-8.2,-3.0,9.6,13.0,-8.1,nt
CN(Cc1nc(-c2ccncc2)no1)S(=O)(=O)c1ccccc1,3.3,-12.1,13.8,2.5,1.8,nt
Cc1ccc2c(c1)c1c(n2CC(O)CNC2CCCCC2)CCCC1 (stereo not drawn),1.7,49.7*,4.3,11.0,-4.3,46.0*
Cc1cccn2c(=O)c3cc(C(=O)NCCc4ccccc4)c(=N)n(CCCn4ccnc4)c3nc12,-2.9,66.3*,-19.4,-9.0,-1.2,57.6*
COC(=O)CCCC1=CC2=CC(=O)C(C)(OC(=O)c3ccco3)C(=O)C2=CO1 (stereo not drawn),1.6,3.1,0.1,-15.2,4.9,nt
Cc1ccc(N2C(=O)c3ccc(C(=O)N4CCN(c5ccc(C)c(C)c5)CC4)cc3C2=O)cc1,3.0,4.8,3.9,4.9,4.6,nt
O=C(c1ccc(N2CCCC2=O)cc1)N1CCN(c2ccccc2Cl)CC1,0.2,8.7,6.2,2.5,10.1,nt
Cc1ccc(NC(=O)Cn2cnc3sc(C(=O)NCc4ccco4)c(C)c3c2=O)cc1Cl,-6.6,-21.0,-4.0,-9.5,22.7,nt
COc1cccc2[nH]c3c(N4CCN(Cc5ccc6c(c5)OCO6)CC4)ncnc3c12,-3.5,73.5*,-5.4,9.1,-1.1,60.5*
CCc1ccc(C(=O)COC(=O)c2ccccc2OC)cc1,-2.2,-9.8,3.6,7.5,0.9,nt
O=C(CSc1nnc(NC(=O)C2CC(=O)N(c3ccccc3)C2)s1)NCc1ccco1 (stereo not drawn),-5.1,0.9,-4.4,-5.0,0.3,nt
O=C(C1=C[C@@H](c2ccccc2)C[C@@H](OCCCCO)O1)N1CCN(Cc2ccc3c(c2)OCO3)CC1,5.0,57.4*,5.8,0.2,2.2,42.8
